Results from ChEMBL document CHEMBL1158168, “Condensed bridgehead nitrogen heterocyclic system: synthesis and pharmacological activities of 1,2,4-triazolo-[3,4-b]-1,3,4-thiadiazole derivatives of ibuprofen and biphenyl-4-yloxy acetic acid” (Eur J Med Chem, 2008).
Values after ≈ are worked out from the molar mass of the structure shown. Active and inactive are the calls of the source. The rule behind the calls is not given here.

Experiments:
[1] = system: Candida albicans; experiment: Antimicrobial activity against Candida albicans ATCC 2091 by cup plate method; assay type: functional
In short: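 Candida albicans grown on Sabouraud dextrose medium and tested by cup-plate diffusion, with compounds dissolved in DMF. Compounds were tested at 200, 100, 50 and 25; those inhibiting at 25 were also tested at 12.5 and 6.25. MIC is the lowest concentration preventing visible growth.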

[2] = system: Escherichia coli; experiment: Antibacterial activity against sEscherichia coli ATCC 25922 by cup plate method; assay type: functional
In short: (§1)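 Cup-plate diffusion on nutrient agar, with compounds dissolved in DMF. Compounds were tested at 200, 100, 50 and 25; those inhibiting at 25 were also tested at 12.5 and 6.25. MIC is the lowest concentration preventing visible growth on the plate.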

[3] = system: Rattus norvegicus; experiment: Antiinflammatory activity in Wistar albino rat assessed as inhibition of carrageenan-induced paw edema administered at equimolar oral dose relative to 70 mg/kg ibuprofen measured 4 hrs after carrageenan challenge; assay type: functional
In short: (§2)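 Wistar rats of either sex (180-200 g), six per group, dosed orally in a 0.5% CMC vehicle. One hour later, 0.1 mL of […] in 0.9% NaCl was injected sub-plantar into the right hind paw. Paw volume was read by plethysmometer before and 4 h after carrageenan, and percent inhibition was calculated.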

[4] = system: Staphylococcus aureus; experiment: Antibacterial activity against Staphylococcus aureus ATCC 19433 by cup plate method; assay type: functional; in short: as §1
[5] = system: Rattus norvegicus; experiment: Antiinflammatory activity in Wistar albino rat assessed as inhibition of carrageenan-induced paw edema administered at equimolar oral dose relative to 10 mg/kg fluribiprofen measured 4 hrs after carrageenan challenge; assay type: functional; in short: as §2
[6] = system: Rattus norvegicus; experiment: Inhibition of lipid peroxidation in rat assessed as malondialdehyde level per 100 mg of tissue administered at equimolar oral dose relative to 210 mg/kg ibuprofen; assay type: functional
In short: (§3)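 Gastric mucosa was scraped from the stomachs after ulcer scoring. 100 mg was homogenized in ice-cold 1.15% KCl and reacted with SDS, acetate buffer (pH 3.5) and 0.8% TBA at 95 °C for 60 min. The product was extracted into n-butanol/pyridine (15:1) and absorbance read at 532 nm. MDA was calculated using ε 1.56 × 10⁵ M⁻¹cm⁻¹ and expressed per 100 mg tissue.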

[7] = system: Rattus norvegicus; experiment: Gastrointestinal toxicity in rat assessed as gastric mucosal damage severity index administered at equimolar oral dose relative to 210 mg/kg ibuprofen; assay type: organism-based, Gastric mucosa; set-up: dose 210 mg/kg, route oral; conditions: in vivo
In short: (§4)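 Rats, six per group, were fasted 24 h with water allowed, then dosed orally in a 0.5% CMC vehicle. They were fed normally for 17 h and then sacrificed. Stomachs were opened along the greater curvature and mucosal lesions scored under a magnifier (0.5 redness to 3.0 for more than 5 ulcers). Severity index is the mean group score minus the control mean.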

[8] = system: Rattus norvegicus; experiment: Hepatotoxicity in po dosed Wistar albino rat assessed as total protein content after 7 days; assay type: toxicity, organism-based; conditions: in vivo, 168 h
[9] = system: Rattus norvegicus; experiment: Hepatotoxicity in po dosed Wistar albino rat assessed as serum glutamate oxaloacetate transaminase activity after 7 days; assay type: toxicity, organism-based; conditions: in vivo, 168 h
[10] = system: Rattus norvegicus; experiment: Hepatotoxicity in po dosed Wistar albino rat assessed as serum glutamate pyruvate transaminase activity after 7 days; assay type: toxicity, organism-based; conditions: in vivo, 168 h
[11] = system: Rattus norvegicus; experiment: Hepatotoxicity in po dosed Wistar albino rat assessed as alkaline phosphatase activity after 7 days; assay type: toxicity, organism-based; conditions: in vivo, 168 h
[12] = system: Rattus norvegicus; experiment: Hepatotoxicity in po dosed Wistar albino rat assessed as total albumin content after 7 days; assay type: toxicity, organism-based; conditions: in vivo, 168 h
[13] = system: Rattus norvegicus; experiment: Hepatotoxicity in po dosed Wistar albino rat assessed as hepatocyte necrosis after 7 days; assay type: toxicity, organism-based; conditions: hepatocytes, 168 h
[14] = system: Rattus norvegicus; experiment: Gastrointestinal toxicity in rat assessed as gastric mucosal damage severity index at 30 mg/kg, po; assay type: organism-based, Gastric mucosa; set-up: dose 30 mg/kg, route oral; conditions: in vivo
In short: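 Rats, groups of six, food but not water withheld 24 h; oral dosing in 0.5% CMC. Normal diet for 17 h, then sacrificed. Stomach opened along the greater curvature and inspected under a magnifying glass. Scored 0.5 redness to 3.0 (>5 ulcers); severity index is the group mean score minus the control mean.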

[15] = system: Rattus norvegicus; experiment: Inhibition of lipid peroxidation in rat assessed as malondialdehyde level per 100 mg of tissue at 30 mg/kg, po; assay type: functional
In short: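 Gastric mucosa scraped from stomachs after ulcerogenicity testing; 100 mg homogenized in 1.15% ice-cold KCl. TBA method with SDS and acetate buffer pH 3.5, heated at 95 °C for 60 min. Extracted into n-butanol/pyridine 15:1, absorbance read at 532 nm. Expressed as nmol MDA/100 mg tissue using ε 1.56 × 10⁵ cm⁻¹ M⁻¹.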

[16] = system: Mus musculus; experiment: Analgesic activity in Swiss albino mouse assessed as effect on reaction time for tail withdrawal administered at 10 mg/kg, po after 4 hrs by tail immersion method; assay type: functional
In short: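 Swiss albino mice of either sex, 25-30 g, groups of six; oral dosing as suspension in 0.5% w/v CMC in water. Tail immersion: lower 5 cm of tail dipped in water held at 55 ± 0.5 °C. Reaction time taken before and 4 h after dosing.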

[17] = system: Rattus norvegicus; experiment: Antiinflammatory activity in Wistar albino rat assessed as inhibition of carrageenan-induced paw edema at 10 mg/kg, po measured 4 hrs after carrageenan challenge; assay type: functional
In short: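 Wistar albino rats of either sex, 180-200 g, groups of six; oral dosing, vehicle 0.5% CMC. 0.1 mL of 0.1% carrageenan in sterile 0.9% NaCl injected subplantar into the right hind paw 1 h after dosing. Paw volume measured by plethysmometer before and 4 h after carrageenan; percent inhibition calculated.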

[18] = system: Rattus norvegicus; experiment: Gastrointestinal toxicity in rat assessed as gastric mucosal damage severity index administered at equimolar oral dose relative to 30 mg/kg fluribiprofen; assay type: organism-based, Gastric mucosa; set-up: dose 30 mg/kg, route oral; conditions: in vivo; in short: as §4
[19] = system: Mus musculus; experiment: Analgesic activity in Swiss albino mouse assessed as effect on reaction time for tail withdrawal administered at 70 mg/kg, po after 4 hrs by tail immersion method; assay type: functional
In short: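 Swiss albino mice of either sex (25-30 g), six per group. Compounds were given orally as a suspension in 0.5% w/v CMC in water. Tail-withdrawal reaction time was measured before dosing and 4 h after, by immersing the lower 5 cm of the tail in water held at 55 ± 0.5 °C.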

[20] = system: Rattus norvegicus; experiment: Gastrointestinal toxicity in rat assessed as gastric mucosal damage severity index at 210 mg/kg, po; assay type: organism-based, Gastric mucosa; set-up: dose 210 mg/kg, route oral; conditions: in vivo; in short: as §4
[21] = system: Rattus norvegicus; experiment: Inhibition of lipid peroxidation in rat assessed as malondialdehyde level per 100 mg of tissue at 210 mg/kg, po; assay type: functional; in short: as §3

| SMILES | MIC [1] [µg/mL] | MIC [2] [µg/mL] | inhibition in vivo [3] [%] | MIC [4] [µg/mL] | inhibition in vivo [5] [%] | other results |
| --- | --- | --- | --- | --- | --- | --- |
| CC(C)Cc1ccc(C(C)c2nnc3sc(COc4ccc(Cl)cc4Cl)nn23)cc1 (stereo unspecified) | 100 (≈ 217 µM) | 25 (≈ 54.2 µM) | 38.6 | 200 (≈ 433 µM) | – | – |
| CC(C)Cc1ccc(C(C)c2nnc3sc(-c4ccccc4N)nn23)cc1 (stereo unspecified) | 12.5 (≈ 33.1 µM) | 100 (≈ 265 µM) | 57.6 | 200 (≈ 530 µM) | – | – |
| CCCCNc1nn2c(COc3ccc(-c4ccccc4)cc3)nnc2s1 | 25 (≈ 65.9 µM) | 100 (≈ 264 µM) | – | – | 65.9 | Activity [4]: inactive |
| Clc1ccc(OCc2nn3c(COc4ccc(-c5ccccc5)cc4)nnc3s2)c(Cl)c1 | 50 (≈ 103 µM) | 50 (≈ 103 µM) | – | 25 (≈ 51.7 µM) | 50.8 | – |
| Cc1ccc(Nc2nn3c(C(C)c4ccc(CC(C)C)cc4)nnc3s2)c(C)c1 (stereo unspecified) | 200 (≈ 493 µM) | 50 (≈ 123 µM) | 53 | 200 (≈ 493 µM) | – | – |
| Nc1ccccc1-c1nn2c(COc3ccc(-c4ccccc4)cc3)nnc2s1 | 25 (≈ 62.6 µM) | 50 (≈ 125 µM) | – | 25 (≈ 62.6 µM) | 47.7 | – |
| CC(C)Cc1ccc(C(C)c2nnc3sc(Cc4ccccc4Nc4c(Cl)cccc4Cl)nn23)cc1 (stereo unspecified) | 200 (≈ 373 µM) | 200 (≈ 373 µM) | 18.2 | 50 (≈ 93.2 µM) | – | – |
| CC(C)Cc1ccc(C(C)c2nnc3sc(Nc4ccc(F)cc4)nn23)cc1 (stereo unspecified) | 200 (≈ 506 µM) | 200 (≈ 506 µM) | 28 | 200 (≈ 506 µM) | – | – |
| CC(C)Cc1ccc(C(C)c2nnc3sc(Nc4ccccc4)nn23)cc1 (stereo unspecified) | – | 25 (≈ 66.2 µM) | 68.2 | 100 (≈ 265 µM) | – | Activity [1]: inactive; Activity [6]: 5.12 nmol; UI [7]: 0.667 |
| CC(C)Cc1ccc(C(C)c2nnc3sc(-c4ccc(Cl)cc4Cl)nn23)cc1 (stereo unspecified) | 200 (≈ 464 µM) | 200 (≈ 464 µM) | 80.3 | 200 (≈ 464 µM) | – | Activity [8]: 1.89 g/dL; Activity [9]: 147.5 U/ml; Activity [10]: 28.17 U/ml; Activity [11]: 15.18 U/ml; Activity [12]: 1.8 g/dL; Activity [13]: Non-toxic; Activity [6]: 5.04 nmol; UI [7]: 0.333 |
| CC(C(=O)O)c1ccc(-c2ccccc2)c(F)c1 (stereo unspecified) [FLURBIPROFEN] | – | – | – | – | – | UI [14]: 1.666; Activity [15]: 7.51 nmol; inhibition in vivo at 10 mg/kg [16]: 69.5%; inhibition in vivo at 10 mg/kg [17]: 80.3% |
| Fc1ccc(Nc2nn3c(COc4ccc(-c5ccccc5)cc4)nnc3s2)cc1 | – | 25 (≈ 59.9 µM) | – | – | 78.2 | Activity [8]: 0.9 g/dL; Activity [1]: inactive; Activity [9]: 137 U/ml; Activity [10]: 26.5 U/ml; Activity [11]: 17.07 U/ml; Activity [12]: 0.71 g/dL; Activity [13]: Non-toxic; Activity [4]: inactive; UI [18]: 0.666 |
| CC(C)Cc1ccc(C(C)c2nnc3sc(-c4ccc(N)cc4)nn23)cc1 (stereo unspecified) | 200 (≈ 530 µM) | 12.5 (≈ 33.1 µM) | 78.8 | 200 (≈ 530 µM) | – | Activity [6]: 5.65 nmol; UI [7]: 0.75 |
| c1ccc(Nc2nn3c(COc4ccc(-c5ccccc5)cc4)nnc3s2)cc1 | 200 (≈ 501 µM) | 25 (≈ 62.6 µM) | – | – | – | Activity [4]: inactive |
| Clc1ccc(-c2nn3c(COc4ccc(-c5ccccc5)cc4)nnc3s2)cc1 | 50 (≈ 119 µM) | 25 (≈ 59.7 µM) | – | 100 (≈ 239 µM) | 78.8 | UI [18]: 0.833 |
| CC(=O)N1CCN(c2ccc(OCC3COC(Cn4ccnc4)(c4ccc(Cl)cc4Cl)O3)cc2)CC1 (stereo unspecified) [KETOCONAZOLE] | 6.25 (≈ 11.8 µM) | – | – | – | – | – |
| Nc1ccc(-c2nn3c(COc4ccc(-c5ccccc5)cc4)nnc3s2)cc1 | 200 (≈ 501 µM) | 200 (≈ 501 µM) | – | 50 (≈ 125 µM) | 76.5 | UI [18]: 0.417 |
| CCCCNc1nn2c(C(C)c3ccc(CC(C)C)cc3)nnc2s1 (stereo unspecified) | 50 (≈ 140 µM) | 100 (≈ 280 µM) | 80.3 | 200 (≈ 559 µM) | – | Activity [6]: 5.78 nmol; UI [7]: 1 |
| CC(C)Cc1ccc(C(C)C(=O)O)cc1 (stereo unspecified) [IBUPROFEN] | – | – | – | – | – | inhibition in vivo at 70 mg/kg [19]: 74.1%; UI [20]: 2; Activity [21]: 7.79 nmol |
| CC1COc2c(N3CCN(C)CC3)c(F)cc3c(=O)c(C(=O)O)cn1c23 (stereo unspecified) [OFLOXACIN] | – | 6.25 (≈ 17.3 µM) | – | 6.25 (≈ 17.3 µM) | – | – |
| Clc1ccc(-c2nn3c(COc4ccc(-c5ccccc5)cc4)nnc3s2)c(Cl)c1 | – | 50 (≈ 110 µM) | – | 25 (≈ 55.1 µM) | – | – |
| Cc1ccc(Nc2nn3c(COc4ccc(-c5ccccc5)cc4)nnc3s2)c(C)c1 | 100 (≈ 234 µM) | 50 (≈ 117 µM) | – | – | 39.4 | Activity [4]: inactive |
| c1ccc(-c2ccc(OCc3nnc4sc(-c5ccccc5)nn34)cc2)cc1 | – | 25 (≈ 65 µM) | – | 25 (≈ 65 µM) | 65.1 | Activity [1]: inactive |
